Measurements pooled from the literature.

C/C(=N\O)c1ccc(-c2cccc(O)c2)c(Cl)c1O
IC50 (NCI-H1299; cell growth or viability, MTT; 48 h): 17.8 µM

O=C(Cn1ccnc1[N+](=O)[O-])NCc1ccccc1
IC50 (RAW264.7; cell growth or viability, MTT): > 240 µM

COc1ccccc1/C=C/CNCC(O)COc1ccc2ccccc2c1 (stereo not drawn)
IC50 (NCI-H1299; cell growth or viability, CCK-8; 72 h): 16.3 µM

Brc1ccc(Nc2nc(N/N=C\c3c[nH]c4ccccc34)nc(Nc3ccccc3)n2)cc1
IC50 (SK-BR-3; cell growth or viability, SRB; 72 h): 12.2 µM

Cn1nnc2c(C(=O)N3CCCC3)ncn2c1=O
IC50 (D54; cell growth or viability, resazurin; 7 days): 12 µM

O=C(/C=C(O)/C=C/c1cccnc1)/C=C/c1cccnc1
IC50 (CHO-K1; cell growth or viability, SRB; 72 h): 10.5 µM

COc1cccc(-c2nc3ccc(C)cc3[nH]2)c1
IC50 (human Rhabdomyosarcoma cell; cell growth or viability, MTT; 48 h): 22.3 µM

CCn1c(-c2nnc(NC(=O)c3cc4c([nH]c5ccccc54)c(-c4cc(OC)c(OC)c(OC)c4)n3)s2)cc2ccccc21
IC50 (HL-60; cell growth or viability, MTT; 72 h): 43.2 µM

COc1ccccc1/C=C/CNCC(O)COc1ccc2[nH]c3ccccc3c2c1 (stereo not drawn)
IC50 (NCI-H1299; cell growth or viability, CCK-8; 72 h): 6.1 µM

COc1cc(/C=C/C(=O)/C=C(O)/C=C/c2cccc3cnccc23)ccc1O
IC50 (CHO-K1; cell growth or viability, SRB; 72 h): 32.6 µM

Cc1ccc2nc(-c3c(F)cccc3Cl)[nH]c2c1
IC50 (human Rhabdomyosarcoma cell; cell growth or viability, MTT; 48 h): 45.1 µM

COc1cc(Nc2nccc(-c3cnn4nc(OC)ccc34)n2)cc(C(F)(F)F)c1
IC50 (MKN-45; cell growth or viability, ATP luminescence): 1.4 µM

COc1cc(C(=O)c2csc(-c3ccccc3)n2)cc(OC)c1OC
IC50 (B16-F1; cell growth or viability, SRB): 0.019 µM

COc1cc(/C=C/C(=O)/C=C(O)/C=C/c2cccnc2)ccc1O
IC50 (CHO-K1; cell growth or viability, SRB; 72 h): 36.1 µM

Nc1c(-c2ccccc2[N+](=O)[O-])nc2ccccn12
IC50 (Vero; cell growth or viability, MTT; 48 h): 65 µM

Cn1nnc2c(Cl)ncn2c1=O
IC50 (D54; cell growth or viability, resazurin; 7 days): 21 µM

CC(=O)O[C@H]1C(=O)[C@@]2(C)[C@H]([C@H](OC(=O)c3ccccc3)[C@]3(O)C[C@H](OC(=O)[C@H](O)[C@@H](NC(=O)c4ccccc4)c4ccccc4)C(C)=C1C3(C)C)[C@]1(OC(C)=O)CO[C@@H]1C[C@@H]2O
IC50 (MDA-MB-436; cell growth or viability, ATP luminescence; 72 h): 0.0099 µM

COc1cc(/C=C/c2cc(/C=C/c3cccc4cnccc34)[nH]n2)ccc1O
IC50 (CHO-K1; cell growth or viability, SRB; 72 h): 7.9 µM

O=[N+]([O-])c1ccc(-c2nc3cnccn3c2NC2CCCCC2)cc1
IC50 (Vero; cell growth or viability, MTT; 48 h): 64 µM

O=C1C=C(/C=C/c2cccnc2)N(CCCO)C(c2cccnc2)C1 (stereo not drawn)
IC50 (CHO-K1; cell growth or viability, SRB; 72 h): > 75 µM

Cc1ccc2nc(-c3ccc([N+](=O)[O-])cc3)n(Cc3ccccc3)c2c1
IC50 (human Rhabdomyosarcoma cell; cell growth or viability, MTT): 8.45 µM

COCCCNC(=C\C(=O)/C=C/c1cccnc1)/C=C/c1cccnc1
IC50 (CHO-K1; cell growth or viability, MTT; 72 h): 21.3 µM

NS(=O)(=O)OC[C@@H]1C[C@@H](n2ccc3c(N[C@H]4CCc5ccccc54)ncnc32)C[C@@H]1O
IC50 (NCI-H1299; cell growth or viability, CCK-8; 72 h): 0.9 µM

COc1cc(/C=C/C(=O)CC(=O)/C=C/c2ccc(O)c(OC)c2)ccc1O
IC50 (CHO-K1; cell growth or viability, MTT; 72 h): 21.3 µM

Cn1nnc2c(C(N)=O)ncn2c1=O
IC50 (D54; cell growth or viability, resazurin; 7 days): 12 µM

COc1cc2c(Oc3ccc(NC(=O)C4(C(=O)Nc5ccc(F)cc5)CC4)cc3F)ccnc2cc1OCCCN1CCOCC1
IC50 (Rh30; cell growth or viability; 72 h): 0.6 µM

Cc1ccc(C(=O)Nc2ccc(Oc3cc4cnn(C)c4cc3-c3cn[nH]c3)c(F)c2)c(=O)n1-c1ccc(F)cc1
IC50 (MKN-45; cell growth or viability, ATP luminescence): 0.028 µM

CC(C)(C)Nc1c(-c2ccc(N)cc2)nc2ccccn12
IC50 (Vero; cell growth or viability, MTT; 48 h): 91 µM

O=C(/C=C(O)/C=C/c1ccc2ccccc2n1)/C=C/c1c[nH]c2ccccc12
IC50 (CHO-K1; cell growth or viability, MTT; 72 h): 41.6 µM

O=[N+]([O-])c1ccc(-c2nc3ccccc3[nH]2)cc1
IC50 (human Rhabdomyosarcoma cell; cell growth or viability, MTT; 48 h): 23.4 µM

O=C(/C=C(/C=C/c1cccnc1)NC1CCCCC1)/C=C/c1cccnc1
IC50 (CHO-K1; cell growth or viability, MTT; 72 h): 16.8 µM

COc1ccccc1/C=C/CNCC(O)COc1cccc2[nH]ccc12 (stereo not drawn)
IC50 (NCI-H1299; cell growth or viability, CCK-8; 72 h): 23.1 µM

O=C(/C=C(/C=C/c1cccnc1)NCCO)/C=C/c1cccnc1
IC50 (CHO-K1; cell growth or viability, MTT; 72 h): > 75 µM

O=C(O)Cc1ccccc1Nc1c(Cl)cccc1Cl
IC50 (RAW264.7; TNF-α release, inhibitor; LPS-stimulated): 21.3 µM

Cc1ccc2nc(-c3ccccc3O)[nH]c2c1
IC50 (human Rhabdomyosarcoma cell; cell growth or viability, MTT; 48 h): 6.76 µM

O=C(/C=C(O)/C=C/c1ccc[nH]1)/C=C/c1ccc[nH]1
IC50 (CHO-K1; cell growth or viability, SRB; 72 h): 11.7 µM

CCOc1ccc(-c2nc3ccc(C)cc3[nH]2)cc1
IC50 (human Rhabdomyosarcoma cell; cell growth or viability, MTT; 48 h): 76.2 µM

COc1ccc(-c2nc(C(=O)Nc3nnc(-c4cc5ccccc5n4C)s3)cc3c2[nH]c2ccccc23)cc1
IC50 (HL-60; cell growth or viability, MTT; 72 h): 30.2 µM

COc1ccccc1/C=C/CNCC(O)COc1ccc2c(c1)[nH]c1ccccc12 (stereo not drawn)
IC50 (NCI-H1299; cell growth or viability, CCK-8; 72 h): 3.9 µM

Cc1ccc2nc(-c3ccc(Cl)cc3)n(Cc3ccccc3)c2c1
IC50 (human Rhabdomyosarcoma cell; cell growth or viability, MTT): 4.83 µM

COc1cc(/C=C/C(=O)/C=C(O)/C=C/c2ccnc3ccccc23)ccc1O
IC50 (CHO-K1; cell growth or viability, MTT; 72 h): 22.3 µM

CC(C)C[C@H](NC(=O)[C@H](Cc1ccccc1)NC(=O)c1cnccn1)B(O)O
IC50 (SNU-840; cell growth or viability, ATP luminescence): 0.0081 µM

O=C(/C=C(O)/C=C/c1ccncc1)/C=C/c1c[nH]c2ccccc12
IC50 (CHO-K1; cell growth or viability, MTT; 72 h): 42.9 µM

COc1ccccc1CNCC(O)COc1cccc2[nH]c3ccccc3c12 (stereo not drawn)
IC50 (NCI-H1299; cell growth or viability, CCK-8; 72 h): 14.8 µM

COc1cc(N2CCC(N3CCN(C)CC3)CC2)ccc1Nc1ncc(Cl)c(Nc2ccccc2S(=O)(=O)C(C)C)n1
IC50 (Rh30; cell growth or viability; 72 h): 0.3 µM

Cc1ccc2nc(-c3ccc(Cl)cc3Cl)[nH]c2c1
IC50 (human Rhabdomyosarcoma cell; cell growth or viability, MTT; 48 h): 29.9 µM

CC(C)CNC(=C\C(=O)/C=C/c1cccnc1)/C=C/c1cccnc1
IC50 (CHO-K1; cell growth or viability, MTT; 72 h): 17.7 µM

O=C(/C=C(O)/C=C/c1ccccn1)/C=C/c1c[nH]c2ccccc12
IC50 (CHO-K1; cell growth or viability, MTT; 72 h): 22.3 µM
